Compound activity from PubChem.
ASAP1 GAP inh = inhibitors of human ASAP1 ArfGAP activity | Q9ULH1 | ASAP1-stimulated ARF1 GTP hydrolysis, GDP FP detection | inhibition, % at 16.5 µM | 360,000 compounds, 0.19% hits | AID 624377; in the data active means inhibition above about 25%
Statin myotox sup = protects C2C12 myotubes from simvastatin toxicity | rescue of ATP level, % at 7.49 µM | 330,000 compounds, 0.78% hits | ATP luminescence, 48 h; scaled: DMSO 0, geranylgeraniol control 100 | AID 602340;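 active means mean ATP rescue above about 67%, or every replicate alone reaching that limit, limit read from the data, passing the limit was not always enough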;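 further: myotubes were challenged with 10 µM simvastatin during compound exposure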
A3G deaminase = blocks human APOBEC3G single-stranded DNA deamination. Q9HC16. recombinant A3G, ssDNA deamination FAM/TAMRA fluorescence. inhibition, % at 20 µM. 330,000 compounds, 0.28% hits;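 active means inhibition of at least 40% at 20 µM, with no more than 30% in the related APOBEC3A deaminase screen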
Target sequence (Q9HC16 whole entry, looked up): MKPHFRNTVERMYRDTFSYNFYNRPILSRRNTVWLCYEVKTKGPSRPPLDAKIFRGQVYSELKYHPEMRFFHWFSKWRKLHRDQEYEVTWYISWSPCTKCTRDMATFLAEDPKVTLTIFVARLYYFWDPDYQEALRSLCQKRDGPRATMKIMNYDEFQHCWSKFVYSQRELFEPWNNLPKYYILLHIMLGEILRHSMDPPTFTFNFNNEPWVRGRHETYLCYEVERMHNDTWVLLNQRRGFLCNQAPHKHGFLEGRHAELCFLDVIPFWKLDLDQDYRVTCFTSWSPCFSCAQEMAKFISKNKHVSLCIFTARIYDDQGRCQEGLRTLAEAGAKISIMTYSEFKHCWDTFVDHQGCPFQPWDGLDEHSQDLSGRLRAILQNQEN
ARFGAP1 inhibitor = inhibits rat ARF GTPase activating protein 1. Arfgap1-stimulated ARF1 GTP hydrolysis, GDP FP detection. AID 651572. Q62848. 360,000 compounds, 0.26% hits. inhibition, % at 16.5 µM;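 active means inhibition above a per-plate limit, mean inhibition of low control wells plus 3 SD, cut at about 25% in these data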
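material = rat Arfgap1 catalytic domain, aa 1-136 | also added = human ARF1(Δ1-17)-GTP substrate | compound dosing = one concentration, 16.5 µM, DMSO 1.26% | times = GTP hydrolysis reaction 2 h at 25 °C | measured by = FP, GDP Alexa 633 tracer displaced from anti-GDP antibody, 620/688 nm | evaluation = percent inhibition of Arfgap1-stimulated GTP hydrolysis | replication = single well per compound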
APOBEC3A inh = inhibitors of human APOBEC3A DNA deaminase | P31941 | recombinant A3A, FAM/TAMRA ssDNA deamination fluorescence | inhibition, % at 20 µM | 330,000 compounds, 0.41% hits | AID 493011;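 active means at least 40% inhibition at 20 µM here, with at most 30% in a related deaminase screen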
Target sequence (P31941 whole entry, looked up): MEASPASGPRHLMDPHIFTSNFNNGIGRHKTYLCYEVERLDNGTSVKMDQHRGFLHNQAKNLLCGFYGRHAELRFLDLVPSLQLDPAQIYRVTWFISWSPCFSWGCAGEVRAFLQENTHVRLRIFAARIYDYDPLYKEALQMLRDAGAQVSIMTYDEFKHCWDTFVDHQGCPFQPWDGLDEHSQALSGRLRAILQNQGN
SUMO Mot1 rescue = inhibitors of SUMOylation pathway: yeast Mot1-301 growth rescue. S. cerevisiae Mot1-301 growth rescue, ATP luminescence, 38.5C; percent above DMSO median, 100 means doubled. growth rescue, % at 18.8 µM. 320,000 compounds, 1% hits;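 active means every valid replicate shows activation above 250% relative to neutral control wells; inactive means the rest, any valid replicate at or below 250%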
ASAP1 GAP conf = confirmation of human ASAP1 inhibitors. shares compounds with ASAP1 GAP inh. ASAP1-stimulated Arf1 GTPase, GDP fluorescence polarization. inhibition, % at 16.5 µM. 620 compounds, 37% hits. AID 624431;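 active means mean inhibition over triplicates exceeds the hit threshold derived for the earlier primary screening run, cut at about 25% in these data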
Each line names hits and unclear results; the compound was inactive in the other large screens (follow-up assays come after a bar, where shown). In the library only some 2.1% were active in any assay of this set; here they are far more common.

C[C@H](O)[C@@H]1C(=O)N2CCc3c([nH]c4c(-c5ccc6c(c5)OCO6)cccc34)[C@@H]2C[C@@H]1N(C)C(=O)Nc1ccccc1	ASAP1 GAP inh 29 (no result: Statin myotox sup, A3G deaminase, APOBEC3A inh, SUMO Mot1 rescue) | ASAP1 GAP conf inactive
COc1ccccc1CNc1nc(NCCOc2ccccc2)c2sccc2n1	ASAP1 GAP inh 25 (no result: A3G deaminase, APOBEC3A inh, SUMO Mot1 rescue) | ASAP1 GAP conf inactive
CC(=O)c1ccc(CCCCc2ccc(C(C)=O)cc2)cc1	ASAP1 GAP inh 25 (no result: A3G deaminase, APOBEC3A inh, SUMO Mot1 rescue) | ASAP1 GAP conf inactive
COc1ccc(CN(C)C[C@@H]2Oc3ccc(NC(=O)NC(C)C)cc3C(=O)N([C@H](C)CO)C[C@@H]2C)cc1	none (no result: ASAP1 GAP inh, A3G deaminase, ARFGAP1 inhibitor, APOBEC3A inh, SUMO Mot1 rescue)
CN1C[C@@H]2[C@H](c3ccccc31)[C@H](CO)N2C(=O)C1CCCCC1	none (no result: ASAP1 GAP inh, A3G deaminase, ARFGAP1 inhibitor, APOBEC3A inh, SUMO Mot1 rescue)
COc1ccc(/C=N/Nc2ccc([N+](=O)[O-])cc2)cc1O	ASAP1 GAP inh 25 | ASAP1 GAP conf 31
C[C@H]1CN([C@@H](C)CO)C(=O)c2cccc(NC(=O)Nc3ccccc3)c2O[C@@H]1CN(C)S(=O)(=O)c1ccc(Cl)cc1	none (no result: ASAP1 GAP inh, A3G deaminase, ARFGAP1 inhibitor, APOBEC3A inh, SUMO Mot1 rescue)
COc1ccc(Cl)cc1S(=O)(=O)NCc1cccnc1	ASAP1 GAP inh 26 | ASAP1 GAP conf inactive
N#C[C@H]1[C@H](c2ccc(C#CC3CCCCC3)cc2)[C@H](CO)N1C(=O)Cc1ccccn1	none (no result: ASAP1 GAP inh, A3G deaminase, ARFGAP1 inhibitor, APOBEC3A inh, SUMO Mot1 rescue)
O=C(Cn1nc(-c2ccc3c(c2)OCCO3)ccc1=O)Nc1ccc(-n2cnnn2)cc1	ASAP1 GAP inh 36 (no result: Statin myotox sup) | ASAP1 GAP conf 36
C[C@@H]1CN([C@H](C)CO)C(=O)c2cc(N(C)C)ccc2O[C@@H](C)CCCCO[C@@H]1CN(C)C(=O)CCC(F)(F)F	none (no result: ASAP1 GAP inh, A3G deaminase, ARFGAP1 inhibitor, APOBEC3A inh, SUMO Mot1 rescue)
CCc1ccc(NC(=O)CSc2nnc(CNC(=O)c3ccc(OC)cc3)o2)cc1	none
N#Cc1cn(CC(=O)NCCc2c[nH]c3ccccc23)c2ccccc12	ASAP1 GAP inh 27 (no result: Statin myotox sup) | ASAP1 GAP conf inactive
COc1ccc(/C=N/NC(=O)c2nc(-c3ccccc3)cc(-c3ccccc3)n2)cc1O	ASAP1 GAP inh 26 (no result: Statin myotox sup) | ASAP1 GAP conf 32
COc1ccc(NC(=S)Nc2ccc3nsnc3c2)cc1	ASAP1 GAP inh 33 (no result: Statin myotox sup) | ASAP1 GAP conf inactive
CC(C)N(C(=O)Nc1ccc2nsnc2c1)C(C)C	ASAP1 GAP inh 41 (no result: Statin myotox sup, SUMO Mot1 rescue) | ASAP1 GAP conf inactive
O=C(Nc1ccc(OC(F)(F)F)cc1)N1CCN(c2ccnc3cc(Cl)ccc23)CC1	ASAP1 GAP inh 25 | ASAP1 GAP conf inactive
Cc1cc([N+](=O)[O-])c(C)cc1-c1ccc(/C=N/NC(=O)c2cccnc2)o1	ASAP1 GAP inh 25 (no result: Statin myotox sup) | ASAP1 GAP conf inactive
CNC(=O)COC(=O)/C=C/c1ccco1	ASAP1 GAP inh 27 (no result: Statin myotox sup) | ASAP1 GAP conf inactive
O=C(Cn1nc(-c2ccccc2)ccc1=O)Nc1ccc(-n2cnnn2)cc1	none
S=c1[nH]nc(C2COc3ccccc3O2)o1 (centres undefined)	none (no result: SUMO Mot1 rescue)
O=C(C[C@H]1CC[C@@H]2[C@H](COC[C@@H](O)CN2CC2CCOCC2)O1)N1CCOCC1	none (no result: ASAP1 GAP inh, A3G deaminase, ARFGAP1 inhibitor, APOBEC3A inh, SUMO Mot1 rescue)
CNC(=O)C(=O)Nc1ccc2c(c1)N(S(=O)(=O)c1cccs1)CCC2	ASAP1 GAP inh 29 | ASAP1 GAP conf inactive
CCC(C)(C)C1CCC2(CC1)NC(=S)N(c1ccccc1)N2 (centres undefined)	none
Cc1ccccc1NC(=O)N(C)[C@H]1C[C@H]2c3[nH]c4c(-c5ccc6c(c5)OCO6)cccc4c3CCN2C(=O)[C@H]1[C@H](C)O	none (no result: Statin myotox sup, A3G deaminase, APOBEC3A inh, SUMO Mot1 rescue)
Cc1ccc(-c2csc(NC(=O)COc3ccc(N(C)S(=O)(=O)c4ccc(C)cc4)cc3)n2)cc1	ASAP1 GAP inh 25 (no result: Statin myotox sup) | ASAP1 GAP conf inactive
CCCCC(=O)Nc1cccc(C(=O)N/N=C/c2ccc(OC)cc2OC)c1	ASAP1 GAP inh 26 (no result: Statin myotox sup) | ASAP1 GAP conf inactive
CN1C(=O)c2cc(NC(=O)c3cccs3)ccc2OC[C@H]2O[C@@H](CC(=O)NCC(F)(F)F)CC[C@@H]21	none (no result: ASAP1 GAP inh, A3G deaminase, ARFGAP1 inhibitor, APOBEC3A inh, SUMO Mot1 rescue)
O=C(COc1ccc(/C=N/NC(=O)c2ccncc2)cc1)Nc1cccc([N+](=O)[O-])c1	ASAP1 GAP inh 29 | ASAP1 GAP conf inactive
COCC(=O)Nc1ccc2c(c1)C(=O)N(C)[C@H]1CC[C@@H](CC(=O)NCCc3ccncc3)O[C@H]1CO2	none (no result: ASAP1 GAP inh, A3G deaminase, ARFGAP1 inhibitor, APOBEC3A inh, SUMO Mot1 rescue)
C[C@H](CO)N1C[C@H](C)[C@@H](CN(C)C(=O)C2CCC2)Oc2cc(-c3cccnc3)ccc2S1(=O)=O	none (no result: ASAP1 GAP inh, A3G deaminase, ARFGAP1 inhibitor, APOBEC3A inh, SUMO Mot1 rescue)
